Laboratory results from ChEMBL document CHEMBL2429849, “Substrate-based fragment identification for the development of selective, nonpeptidic inhibitors of striatal-enriched protein tyrosine phosphatase” (J Med Chem, 2013).

How the values were obtained:
[1] = target: T1, Receptor-type tyrosine-protein phosphatase C (Homo sapiens, UniProt P08575); assay: Inhibition of human CD45 using pNPP as substrate after 5 mins by spectrophotometric plate reader analysis
T1 sequence (P08575 whole entry): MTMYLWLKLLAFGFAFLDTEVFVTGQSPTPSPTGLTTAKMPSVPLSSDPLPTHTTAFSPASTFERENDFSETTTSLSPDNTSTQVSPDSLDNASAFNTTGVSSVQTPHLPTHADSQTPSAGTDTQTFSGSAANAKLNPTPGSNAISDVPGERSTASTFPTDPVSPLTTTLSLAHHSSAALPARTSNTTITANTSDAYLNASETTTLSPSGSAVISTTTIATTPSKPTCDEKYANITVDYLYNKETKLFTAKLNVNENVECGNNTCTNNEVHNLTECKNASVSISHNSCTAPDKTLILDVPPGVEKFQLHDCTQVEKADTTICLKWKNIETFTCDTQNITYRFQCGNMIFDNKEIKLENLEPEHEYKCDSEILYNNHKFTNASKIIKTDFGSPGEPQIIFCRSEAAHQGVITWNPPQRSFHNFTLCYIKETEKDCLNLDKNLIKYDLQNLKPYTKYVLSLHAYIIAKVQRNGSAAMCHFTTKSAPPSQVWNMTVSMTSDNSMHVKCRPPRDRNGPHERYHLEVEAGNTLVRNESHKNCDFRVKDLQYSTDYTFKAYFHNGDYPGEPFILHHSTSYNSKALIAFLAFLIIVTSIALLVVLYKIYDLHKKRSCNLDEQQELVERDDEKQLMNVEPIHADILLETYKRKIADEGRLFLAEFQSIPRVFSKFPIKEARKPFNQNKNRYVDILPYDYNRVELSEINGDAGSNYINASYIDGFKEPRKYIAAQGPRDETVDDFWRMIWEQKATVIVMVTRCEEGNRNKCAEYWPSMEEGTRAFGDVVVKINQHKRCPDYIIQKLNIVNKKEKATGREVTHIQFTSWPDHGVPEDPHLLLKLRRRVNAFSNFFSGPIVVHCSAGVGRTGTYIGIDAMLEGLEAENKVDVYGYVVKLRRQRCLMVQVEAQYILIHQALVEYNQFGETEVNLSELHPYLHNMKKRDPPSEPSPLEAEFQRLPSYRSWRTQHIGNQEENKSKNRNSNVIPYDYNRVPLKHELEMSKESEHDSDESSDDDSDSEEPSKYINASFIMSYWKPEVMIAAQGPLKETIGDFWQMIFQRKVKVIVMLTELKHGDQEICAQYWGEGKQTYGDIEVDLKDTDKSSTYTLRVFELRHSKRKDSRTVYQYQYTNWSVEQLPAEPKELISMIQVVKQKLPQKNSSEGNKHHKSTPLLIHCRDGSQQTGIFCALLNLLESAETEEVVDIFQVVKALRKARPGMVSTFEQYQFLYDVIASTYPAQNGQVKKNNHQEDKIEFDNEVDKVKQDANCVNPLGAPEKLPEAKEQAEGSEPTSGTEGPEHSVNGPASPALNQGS
Summary of the method: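 Enzyme preincubated 5 min at 27 °C with serially diluted inhibitor (from DMSO) in imidazole/NaCl buffer pH 7.0 with 0.01% Triton X-100 and 5 mM DTT. Started with pNPP (500 μM in assay) and read at 405 nm for 20 min. The pNPP KM was measured for each enzyme. Ki from nonlinear regression of substrate–velocity curves at several inhibitor levels; at least duplicate.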

[2] = target: T2, Tyrosine-protein phosphatase non-receptor type 5 (Homo sapiens, UniProt P54829); assay: Inhibition of human STEP using pNPP as substrate after 5 mins by spectrophotometric plate reader analysis
T2 sequence (P54829 whole entry): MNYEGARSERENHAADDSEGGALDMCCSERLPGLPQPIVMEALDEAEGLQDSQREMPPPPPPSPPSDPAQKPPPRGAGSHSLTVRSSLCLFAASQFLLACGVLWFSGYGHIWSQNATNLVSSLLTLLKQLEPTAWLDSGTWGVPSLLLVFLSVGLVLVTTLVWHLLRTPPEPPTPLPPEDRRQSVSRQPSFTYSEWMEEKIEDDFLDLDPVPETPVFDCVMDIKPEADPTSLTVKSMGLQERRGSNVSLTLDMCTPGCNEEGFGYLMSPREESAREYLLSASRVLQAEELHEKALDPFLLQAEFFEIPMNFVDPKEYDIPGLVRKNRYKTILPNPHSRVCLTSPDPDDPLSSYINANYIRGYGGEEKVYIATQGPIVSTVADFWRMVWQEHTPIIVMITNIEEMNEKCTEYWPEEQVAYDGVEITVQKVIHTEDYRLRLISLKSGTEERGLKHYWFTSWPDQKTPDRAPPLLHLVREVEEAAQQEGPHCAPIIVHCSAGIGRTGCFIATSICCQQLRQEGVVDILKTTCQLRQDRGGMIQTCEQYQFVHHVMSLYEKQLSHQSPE

Homo sapiens = species: Homo sapiens; assay: Selectivity ratio of Ki for human MKP5 to Ki for human STEP
Summary of the method: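 STEP, CD45, LAR and TC-PTP used pNPP (500 μM) in imidazole/NaCl pH 7.0 with Triton X-100, read at 405 nm for 20 min. MKP5 used DiFMUP in Tris-HCl pH 8.0. The enzyme's own pNPP KM was used in analysis; ratio of the Ki values.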

[3] = Effective permeability of the compound at pH 7.4 by PAMPA; type: ADME; conditions: read-out: Peff

O=P(O)(O)[C@H](O)c1ccc(-c2cccc([C@H](O)c3ccc(Cl)c(Cl)c3)c2)cc1
Ki [1]: 270 µM
Ki [2]: 7.8 µM

O=P(O)(O)[C@H](O)c1ccc(-c2cccc([C@@H](O)c3ccc(Cl)c(Cl)c3)c2)cc1
Ratio Ki (Homo sapiens): 41
Papp [3]: < 0.1 ×10⁻⁶ cm/s
Ki [1]: 340 µM
Ki [2]: 8.9 µM
